Data as given in ChEMBL document CHEMBL1121388, “Analgesic narcotic antagonists. 2. 8-Alkymorphinan-6-ones” (J Med Chem, 1980).
Activity calls are given as the source filed them. The rule behind the calls is not given here.

Tests used:
Rattus norvegicus [1] = assay: The Effective dose was measured by using rat tail flick assay after the compound administered subcutaneously at a dose 27umol/kg; IA means inactive at the given dose; assay type: functional, organism-based
How it was run: (§1)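 Agonist activity in the rat heat-stimulus tail-flick test. Drug was given subcutaneously and rats were tested 20 min after dosing. Salts were dissolved in distilled H₂O; free bases were dissolved with dropwise 1 N HCl and then diluted. ED₅₀ or inactivity/lethality recorded at the dose indicated.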

Mus musculus [2] = assay: The Effective dose was measured by using mouse writhing assay after the compound administered subcutaneously at a dose 27umol/kg; IA means inactive at the given dose; assay type: functional, organism-based
How it was run: (§2)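 Analgesia in the mouse writhing test induced by acetic acid, with compound given subcutaneously. Salts were dissolved in distilled H₂O; free bases were dissolved by dropwise 1 N HCl and then diluted.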

Rattus norvegicus [3] = assay: The %change in weight from day 0 to day1 after administering the compound at dose of 40 (mg/kg)/day in rat; assay type: functional
How it was run: (§3)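 Rat physical dependence liability study: drug infused at the stated mg/kg/day for 6 days, with saline-infused controls for 6 days. Body weight was recorded daily and expressed as % change from day 0 on days 1–4. Groups of 4–6 rats; values are means ±.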

Rattus norvegicus [4] = assay: The %change in weight from day 0 to day 4 after administering the compound at dose of 40 (mg/kg)/day in rat; assay type: functional; how it was run: as §3
Rattus norvegicus [5] = assay: The %change in weight from day 0 to day 3 after administering the compound at dose of 40 (mg/kg)/day in rat; assay type: functional; how it was run: as §3
Rattus norvegicus [6] = assay: The %change in weight from day 0 to day 2 after administering the compound at dose of 40 (mg/kg)/day in rat; assay type: functional; how it was run: as §3
Rattus norvegicus [7] = assay: The effective dose was measured by using rat tail flick assay after the compound administered intraperitoneally.; assay type: functional; conditions: ip
Mus musculus [8] = assay: The Effective dose was measured by using mouse writhing assay after the compound administered subcutaneously at a dose of 24 umol/kg; IA means inactive at the given dose; assay type: functional, organism-based; how it was run: as §2
Mus musculus [9] = assay: The effective dose was measured by using mouse writhing assay after the compound administered subcutaneously.; assay type: functional; conditions: sc; how it was run: as §2
Rattus norvegicus [10] = species: Rattus norvegicus; assay: Ratio of agonist to that of antagonist activity; assay type: functional
Rattus norvegicus [11] = assay: The Effective dose was measured by using rat tail flick assay after the compound administered intraperitoneally at a dose of 25 umol/kg; IA means inactive at the given dose; assay type: functional, organism-based
Rattus norvegicus [12] = assay: Effective dose was measured by using rat tail flick assay after subcutaneous administration; assay type: functional; conditions: sc; how it was run: as §1
Mus musculus [13] = assay: The Effective dose was measured by using mouse writhing assay after the compound administered subcutaneously at a dose of 50 umol/kg; IA means inactive at the given dose; assay type: functional, organism-based; how it was run: as §2
Mus musculus [14] = assay: The Effective dose was measured by using mouse writhing assay after the compound administered subcutaneously; IA means inactive; assay type: functional, organism-based; how it was run: as §2
Mus musculus [15] = assay: The Effective dose was measured by using mouse writhing assay 5 min after the compound administered subcutaneously; assay type: functional; conditions: sc
Rattus norvegicus [16] = assay: The Effective dose was measured by using rat tail flick assay after the compound administered intraperitoneally at a dose of 50 uM/Kg; IA means inactive at the given dose; assay type: functional, organism-based
Mus musculus [17] = assay: The Effective dose was measured by using mouse writhing assay after the compound administered subcutaneously at a dose of 22 umol/kg; IA means inactive at the given dose; assay type: functional, organism-based; how it was run: as §2
Rattus norvegicus [18] = assay: The Effective dose was measured by using rat tail flick assay after the compound administered intraperitoneally at a dose of 30 umol/kg; IA means inactive at the given dose; assay type: functional, organism-based

Row | Structure (SMILES) | ED50 (Rattus norvegicus [7]) | ED50 (Mus musculus [9]) | further results
1 | CCC[C@H]1CC(=O)CC23CCN(C)C(Cc4ccc(O)cc42)[C@H]13 (stereo partly specified) |  |  | ED50 (Rattus norvegicus [1]): inactive; ED50 (Mus musculus [2]): inactive
2 | O=C(O)C(O)C(O)C(=O)O.Oc1ccc2c(c1)[C@@]13CCCC[C@@]1(O)[C@@H](C2)N(CC1CCC1)CC3 [BUTORPHANOL TARTRATE] |  |  | Change (Rattus norvegicus [3]): -6.6%; Change (Rattus norvegicus [4]): 2.2%; Change (Rattus norvegicus [5]): 0.9%; Change (Rattus norvegicus [6]): -3.1%
3 | CCC[C@@H]1CC(=O)CC23CCN(CC4CCC4)C(Cc4ccc(OC)cc42)[C@@H]13 (stereo partly specified) | > 24 µmol/kg |  | ED50 (Mus musculus [8]): inactive
4 | C=CCN1CCC23CC(=O)CC(C)[C@H]2C1Cc1ccc(OC)cc13 (stereo partly specified) | > 24 µmol/kg | 3.47 µmol/kg | 
5 | C[C@H]1CC(=O)CC23CCN(CC4CCC4)C(Cc4ccc(O)cc42)[C@H]13.Cl (stereo partly specified) | 2.79 µmol/kg | 0.29 µmol/kg | Ratio (Rattus norvegicus [10]): 0.1
6 | CCC[C@H]1CC(=O)CC23CCN(CC4CC4)C(Cc4ccc(OC)cc42)[C@H]13 (stereo partly specified) |  | 12.4 µmol/kg | ED50 (Rattus norvegicus [11]): inactive
7 | COc1ccc2c(c1)C13CCN(CC4CCC4)C(C2)[C@@H]1[C@@H](C)CC(=O)C3.Cl (stereo partly specified) | 16.4 µmol/kg | 1.38 µmol/kg | Ratio (Rattus norvegicus [10]): 0.08
8 | COc1ccc2c(c1)C13CCN(C)C(C2)[C@H]1CCC(=O)C3 (stereo partly specified) |  | 5.54 µmol/kg | ED50 (Rattus norvegicus [12]): > 70 µmol/kg
9 | CC[C@H]1CC(=O)CC23CCN(CC4CC4)C(Cc4ccc(O)cc42)[C@H]13 (stereo partly specified) | 4.7 µmol/kg |  | ED50 (Mus musculus [13]): inactive
10 | CCC[C@@H]1CC(=O)CC23CCN(CC4CC4)C(Cc4ccc(O)cc42)[C@@H]13 (stereo partly specified) | 3.34 µmol/kg |  | ED50 (Mus musculus [8]): inactive
11 | CC[C@@H]1CC(=O)CC23CCN(C)C(Cc4ccc(OC)cc42)[C@@H]13 (stereo partly specified) |  | 37 µmol/kg | ED50 (Rattus norvegicus [12]): > 28 µmol/kg
12 | C=CCN1CC[C@]23c4c5ccc(O)c4O[C@H]2C(=O)CC[C@@]3(O)[C@H]1C5 [NALOXONE] |  |  | ED50 (Mus musculus [14]): inactive
13 | COc1ccc2c(c1)C13CCN(CC4CCC4)C(C2)[C@H]1[C@H](C)CC(=O)C3 (stereo partly specified) |  | 47 µmol/kg | ED50 (Rattus norvegicus [11]): inactive
14 | COc1ccc2c3c1O[C@H]1[C@@H](O)C=C[C@H]4[C@@H](C2)N(C)CC[C@@]341 [CODEINE] |  | 10.3 µmol/kg | ED50 (Rattus norvegicus [12]): 75 µmol/kg
15 | COc1ccc2c(c1)C13CCN(CC4CC4)C(C2)[C@H]1[C@H](C)CC(=O)C3 (stereo partly specified) | 9 µmol/kg | > 80 µmol/kg | 
16 | CN1CCC23CC(=O)CC[C@H]2C1Cc1ccc(O)cc13 (stereo partly specified) |  | 0.52 µmol/kg | ED50 (Rattus norvegicus [12]): 70 µmol/kg
17 | C[C@H]1CC(=O)C[C@]23CCN(CC4CC4)[C@H](Cc4ccc(O)cc42)[C@H]13 | 1.8 µmol/kg | 10.2 µmol/kg | Ratio (Rattus norvegicus [10]): 5.7
18 | CCC[C@H]1CC(=O)CC23CCN(CC4CCC4)C(Cc4ccc(O)cc42)[C@H]13 (stereo partly specified) | 7.67 µmol/kg | 1.06 µmol/kg | 
19 | CCC[C@@H]1CC(=O)CC23CCN(C)C(Cc4ccc(O)cc42)[C@@H]13 (stereo partly specified) |  | 1.37 µmol/kg | ED50 (Rattus norvegicus [12]): 2.46 µmol/kg
20 | Cl.O=C1CC[C@@H]2C3Cc4ccc(O)cc4C2(CCN3CC2CC2)C1 (stereo partly specified) | 2.24 µmol/kg |  | ED50 (Mus musculus [15]): 8.9 µmol/kg; Ratio (Rattus norvegicus [10]): 4
21 | CCC[C@H]1CC(=O)CC23CCN(CC4CCC4)C(Cc4ccc(OC)cc42)[C@H]13 (stereo partly specified) |  | 34 µmol/kg | ED50 (Rattus norvegicus [16]): inactive
22 | O=C1CC[C@@H]2C3Cc4ccc(O)cc4C2(CCN3CC2CCC2)C1 (stereo partly specified) | 13.8 µmol/kg | 2.6 µmol/kg | 
23 | C[C@H]1CC(=O)CC23CCN(C)C(Cc4ccc(O)cc42)[C@H]13 (stereo partly specified) |  | 2.55 µmol/kg | ED50 (Rattus norvegicus [12]): > 30 µmol/kg
24 | CC(C)=CCN1CC[C@]2(C)c3cc(O)ccc3C[C@H]1[C@H]2C [(+)-PENTAZOCINE] |  |  | Ratio (Rattus norvegicus [10]): 0.36
25 | CCC[C@@H]1CC(=O)CC23CCN(CC4CC4)C(Cc4ccc(OC)cc42)[C@@H]13 (stereo partly specified) | 6.4 µmol/kg |  | ED50 (Mus musculus [17]): inactive
26 | COc1ccc2c(c1)C13CCN(CC4CCC4)C(C2)[C@H]1CCC(=O)C3 (stereo partly specified) |  | 20.3 µmol/kg | ED50 (Rattus norvegicus [18]): inactive
27 | CC[C@@H]1CC(=O)CC23CCN(CC4CCC4)C(Cc4ccc(O)cc42)[C@@H]13 (stereo partly specified) | 11.6 µmol/kg | > 24 µmol/kg | 
28 | COc1ccc2c(c1)C13CCN(CC4CC4)C(C2)[C@H]1CCC(=O)C3 (stereo partly specified) | 3.6 µmol/kg | > 25 µmol/kg | 
29 | COc1ccc2c3c1O[C@H]1C(=O)CC[C@H]4[C@@H](C2)N(C)CC[C@]314 [HYDROCODONE] |  |  | ED50 (Rattus norvegicus [12]): 5.2 µmol/kg
